Source: ChEMBL document CHEMBL2417485, “Quinazoline-based multi-tyrosine kinase inhibitors: synthesis, modeling, antitumor and antiangiogenic properties” (Eur J Med Chem, 2013)
Each block holds one molecule with its values, some of them ahead of it. Active and inactive are the calls of the source. The rule behind the calls is not given here.

How the values were obtained:
[1] = test system: NIH3T3; experiment: Antiproliferative activity against mouse NIH/3T3 cells after 72 hrs by MTT assay; format: cell-based; conditions: NIH3T3, 72 h
[2] = test system: A-431; experiment: Antiproliferative activity against human A431 cells after 72 hrs by MTT assay; format: functional, cell-based; conditions: A-431, 72 h
[3] = Toxicity in mouse BNL 1ME A.7R.1 cells allografted Balb/c mouse model assessed as body weight loss at 50 mg/kg, ip daily measured after 3 days; format: organism-based; set-up: dose 50 mg/kg, route intraperitoneal; conditions: in vivo, 72 h
[4] = test system: HUVEC; experiment: Antiangiogenic activity in HUVEC assessed as reduction in cell migration at 1 uM after 4 hrs by matrigel assay; format: functional, cell-based; conditions: Homo sapiens, in the assay text read “by modified Boyden chamber assay” for “by matrigel assay”
Outline: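 Modified Boyden chamber. HUVECs (3×10^4 cell/cm²) were placed on 5.0 µm pore inserts in basal medium with 1% FCS, ±1 µM compound; the lower chamber held growth-factor medium. After 4 h, cells were fixed, the upper side was swabbed, and membranes were DAPI-stained. Nuclei were counted in five fields per insert. Five repeats; results are the percent change from growth-factor-only controls.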

[5] = target: T1, Platelet-derived growth factor receptor beta (Homo sapiens, UniProt P09619); experiment: Inhibition of PDGFRbeta (unknown origin) at 1 uM
T1 sequence (P09619 whole entry): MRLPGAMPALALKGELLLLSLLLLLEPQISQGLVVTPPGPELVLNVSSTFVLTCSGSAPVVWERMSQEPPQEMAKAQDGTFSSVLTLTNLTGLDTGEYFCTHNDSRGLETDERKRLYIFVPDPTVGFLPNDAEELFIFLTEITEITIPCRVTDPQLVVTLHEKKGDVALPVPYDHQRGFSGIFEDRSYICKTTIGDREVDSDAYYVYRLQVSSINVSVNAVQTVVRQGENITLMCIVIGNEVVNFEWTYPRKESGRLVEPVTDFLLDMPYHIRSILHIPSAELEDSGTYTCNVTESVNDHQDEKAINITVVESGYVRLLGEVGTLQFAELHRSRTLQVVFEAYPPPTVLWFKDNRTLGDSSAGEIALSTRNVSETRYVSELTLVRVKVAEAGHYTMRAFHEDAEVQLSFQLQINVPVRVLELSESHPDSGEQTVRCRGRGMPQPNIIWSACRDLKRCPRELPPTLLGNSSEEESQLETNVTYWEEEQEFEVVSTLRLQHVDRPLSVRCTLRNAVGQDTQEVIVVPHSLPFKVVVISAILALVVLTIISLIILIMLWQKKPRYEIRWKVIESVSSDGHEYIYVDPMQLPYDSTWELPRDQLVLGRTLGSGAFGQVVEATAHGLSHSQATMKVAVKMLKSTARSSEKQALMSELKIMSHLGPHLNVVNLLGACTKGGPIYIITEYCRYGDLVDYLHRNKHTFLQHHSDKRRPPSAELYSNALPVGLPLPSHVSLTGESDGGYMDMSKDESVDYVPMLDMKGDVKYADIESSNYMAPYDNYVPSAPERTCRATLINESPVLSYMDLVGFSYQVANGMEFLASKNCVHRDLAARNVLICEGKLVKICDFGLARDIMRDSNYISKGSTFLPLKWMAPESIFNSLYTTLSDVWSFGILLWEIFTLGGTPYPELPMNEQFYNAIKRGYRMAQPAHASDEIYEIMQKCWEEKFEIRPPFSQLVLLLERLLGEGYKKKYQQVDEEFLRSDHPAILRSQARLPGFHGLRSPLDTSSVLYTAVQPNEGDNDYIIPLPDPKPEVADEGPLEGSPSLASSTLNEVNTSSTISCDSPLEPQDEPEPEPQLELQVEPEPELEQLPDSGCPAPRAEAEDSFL

[6] = target: Vascular endothelial growth factor receptor 2 (Homo sapiens) (UniProt P35968); experiment: Inhibition of VEGFR2 (unknown origin) at 1 uM
Vascular endothelial growth factor receptor 2 (Homo sapiens), sequence (P35968 whole entry): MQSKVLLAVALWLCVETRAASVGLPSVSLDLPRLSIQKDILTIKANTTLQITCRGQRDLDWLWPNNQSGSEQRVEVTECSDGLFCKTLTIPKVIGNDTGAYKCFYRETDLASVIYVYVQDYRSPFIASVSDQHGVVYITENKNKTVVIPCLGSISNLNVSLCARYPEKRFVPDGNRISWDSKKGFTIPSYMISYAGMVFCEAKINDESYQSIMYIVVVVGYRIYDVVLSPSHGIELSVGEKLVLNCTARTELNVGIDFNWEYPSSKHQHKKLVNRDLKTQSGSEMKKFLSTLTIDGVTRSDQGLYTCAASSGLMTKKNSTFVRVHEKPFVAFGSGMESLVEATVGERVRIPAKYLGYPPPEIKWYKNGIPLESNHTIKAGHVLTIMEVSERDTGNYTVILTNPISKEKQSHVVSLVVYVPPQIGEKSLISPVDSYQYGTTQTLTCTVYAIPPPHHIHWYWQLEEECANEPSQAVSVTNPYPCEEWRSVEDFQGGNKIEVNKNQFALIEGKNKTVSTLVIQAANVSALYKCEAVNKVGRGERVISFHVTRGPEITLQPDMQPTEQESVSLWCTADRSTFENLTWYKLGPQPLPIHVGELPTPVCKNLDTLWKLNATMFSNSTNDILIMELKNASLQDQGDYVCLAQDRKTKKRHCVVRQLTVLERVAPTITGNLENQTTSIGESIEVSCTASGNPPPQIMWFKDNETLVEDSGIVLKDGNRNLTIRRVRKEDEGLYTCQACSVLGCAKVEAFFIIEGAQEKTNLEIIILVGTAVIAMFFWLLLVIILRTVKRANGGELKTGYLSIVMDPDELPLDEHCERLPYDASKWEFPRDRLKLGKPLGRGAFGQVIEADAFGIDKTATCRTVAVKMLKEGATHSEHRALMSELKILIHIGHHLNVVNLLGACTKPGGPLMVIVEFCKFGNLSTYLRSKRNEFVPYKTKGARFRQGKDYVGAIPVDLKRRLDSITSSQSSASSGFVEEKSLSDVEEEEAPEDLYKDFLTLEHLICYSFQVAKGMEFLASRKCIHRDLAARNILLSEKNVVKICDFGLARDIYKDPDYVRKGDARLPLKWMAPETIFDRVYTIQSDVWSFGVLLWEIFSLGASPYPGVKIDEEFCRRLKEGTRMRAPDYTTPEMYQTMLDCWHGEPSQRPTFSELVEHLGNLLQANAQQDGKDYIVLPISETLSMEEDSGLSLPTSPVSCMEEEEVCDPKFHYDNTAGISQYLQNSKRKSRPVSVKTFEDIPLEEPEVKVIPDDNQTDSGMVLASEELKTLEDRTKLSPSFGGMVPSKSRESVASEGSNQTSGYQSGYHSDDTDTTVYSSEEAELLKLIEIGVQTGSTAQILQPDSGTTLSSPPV
Outline: (§1)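 Recombinant FGFR-1 or VEGFR-2 (final 200 ng/mL) in MOPS pH 7.2 buffer with MgCl2, EGTA, EDTA, DTT and BSA. Compound range was 1–0.01 µM. Reactions used myelin basic protein (0.2 mg/ml), 0.05 mM ATP and 0.25 μCi [γ-32P]ATP, 30 °C for 20 min.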

[7] = target: Tyrosine-protein kinase ABL1 (Homo sapiens, UniProt P00519); experiment: Inhibition of Abl (unknown origin)
Tyrosine-protein kinase ABL1, sequence (P00519 whole entry): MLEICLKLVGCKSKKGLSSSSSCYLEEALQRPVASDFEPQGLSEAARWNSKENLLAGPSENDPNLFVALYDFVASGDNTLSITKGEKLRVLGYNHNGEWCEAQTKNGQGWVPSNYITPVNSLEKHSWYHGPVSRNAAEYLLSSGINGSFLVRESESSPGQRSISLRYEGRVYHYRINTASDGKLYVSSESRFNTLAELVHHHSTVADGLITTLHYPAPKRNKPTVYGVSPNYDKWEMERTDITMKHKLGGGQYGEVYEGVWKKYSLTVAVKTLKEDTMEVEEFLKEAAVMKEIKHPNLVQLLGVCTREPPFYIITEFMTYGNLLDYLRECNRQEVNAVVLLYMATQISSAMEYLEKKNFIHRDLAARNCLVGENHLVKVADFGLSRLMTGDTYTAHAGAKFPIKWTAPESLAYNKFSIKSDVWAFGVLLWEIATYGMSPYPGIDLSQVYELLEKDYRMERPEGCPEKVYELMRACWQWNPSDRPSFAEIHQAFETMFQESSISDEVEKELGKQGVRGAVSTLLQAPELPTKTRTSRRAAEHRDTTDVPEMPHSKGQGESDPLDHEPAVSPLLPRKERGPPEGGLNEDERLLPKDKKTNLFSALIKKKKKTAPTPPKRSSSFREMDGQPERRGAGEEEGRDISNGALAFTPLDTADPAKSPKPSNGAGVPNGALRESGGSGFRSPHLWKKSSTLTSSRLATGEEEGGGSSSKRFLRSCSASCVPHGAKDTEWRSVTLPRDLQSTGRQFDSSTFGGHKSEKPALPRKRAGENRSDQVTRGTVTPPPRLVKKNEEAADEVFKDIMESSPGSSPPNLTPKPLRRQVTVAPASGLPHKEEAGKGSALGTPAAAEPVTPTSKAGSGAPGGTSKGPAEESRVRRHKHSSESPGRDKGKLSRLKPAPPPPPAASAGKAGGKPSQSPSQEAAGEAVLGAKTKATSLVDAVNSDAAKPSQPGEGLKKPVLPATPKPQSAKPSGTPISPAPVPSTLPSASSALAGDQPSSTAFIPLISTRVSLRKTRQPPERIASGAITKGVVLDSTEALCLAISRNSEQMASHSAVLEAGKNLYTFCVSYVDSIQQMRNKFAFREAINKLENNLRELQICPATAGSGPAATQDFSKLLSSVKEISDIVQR

[8] = target: Proto-oncogene tyrosine-protein kinase Src (Homo sapiens, UniProt P12931); experiment: Inhibition of Src (unknown origin)
Proto-oncogene tyrosine-protein kinase Src, sequence (P12931 2-536 limits assumed): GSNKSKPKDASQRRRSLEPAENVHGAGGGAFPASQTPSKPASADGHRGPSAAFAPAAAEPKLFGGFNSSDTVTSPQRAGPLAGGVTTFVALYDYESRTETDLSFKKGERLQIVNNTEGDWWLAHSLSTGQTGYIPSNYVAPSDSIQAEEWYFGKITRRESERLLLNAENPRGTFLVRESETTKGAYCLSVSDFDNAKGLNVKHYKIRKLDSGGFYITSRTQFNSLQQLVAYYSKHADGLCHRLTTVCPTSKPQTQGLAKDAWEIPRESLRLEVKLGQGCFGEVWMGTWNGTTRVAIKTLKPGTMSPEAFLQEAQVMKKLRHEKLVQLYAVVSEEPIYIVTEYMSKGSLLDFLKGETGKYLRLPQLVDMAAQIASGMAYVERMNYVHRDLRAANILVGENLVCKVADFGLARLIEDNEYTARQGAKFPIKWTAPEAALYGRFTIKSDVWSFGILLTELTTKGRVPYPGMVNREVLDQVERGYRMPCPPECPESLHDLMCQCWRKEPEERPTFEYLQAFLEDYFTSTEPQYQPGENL

[9] = target: Fibroblast growth factor receptor 1 (Homo sapiens, UniProt P11362); experiment: Inhibition of FGFR1 (unknown origin); outline: as §1
Fibroblast growth factor receptor 1, sequence (P11362 whole entry): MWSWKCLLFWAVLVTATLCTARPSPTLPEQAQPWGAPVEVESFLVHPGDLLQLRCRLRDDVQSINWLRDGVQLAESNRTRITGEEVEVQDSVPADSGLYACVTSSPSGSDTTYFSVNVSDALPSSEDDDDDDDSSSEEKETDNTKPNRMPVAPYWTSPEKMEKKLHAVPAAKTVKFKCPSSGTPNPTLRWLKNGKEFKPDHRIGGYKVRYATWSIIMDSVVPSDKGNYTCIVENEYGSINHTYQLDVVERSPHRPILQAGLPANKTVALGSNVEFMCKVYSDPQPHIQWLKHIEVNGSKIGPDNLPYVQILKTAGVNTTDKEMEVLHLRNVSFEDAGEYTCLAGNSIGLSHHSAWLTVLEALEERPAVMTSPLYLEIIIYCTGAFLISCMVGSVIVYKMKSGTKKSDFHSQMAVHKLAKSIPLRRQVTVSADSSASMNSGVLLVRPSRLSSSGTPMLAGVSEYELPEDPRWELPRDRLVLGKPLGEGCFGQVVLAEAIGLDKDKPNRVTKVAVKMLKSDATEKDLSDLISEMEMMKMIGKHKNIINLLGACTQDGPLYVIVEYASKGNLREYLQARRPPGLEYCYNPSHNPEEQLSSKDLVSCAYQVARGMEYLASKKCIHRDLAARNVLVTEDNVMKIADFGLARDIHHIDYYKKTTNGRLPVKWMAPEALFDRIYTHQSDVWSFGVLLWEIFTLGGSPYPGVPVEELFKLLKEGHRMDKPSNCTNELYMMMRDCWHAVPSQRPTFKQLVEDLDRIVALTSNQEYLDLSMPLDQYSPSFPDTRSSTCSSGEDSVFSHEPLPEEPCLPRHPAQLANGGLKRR

[10] = target: Epidermal growth factor receptor (Homo sapiens, UniProt P00533); experiment: Inhibition of EGFR (unknown origin)
[11] = Antiproliferative activity against mouse BNL 1ME A.7R.1 cells after 72 hrs by MTT assay; format: functional, cell-based
[12] = test system: HT-29; experiment: Antiproliferative activity against human HT-29 cells after 72 hrs by MTT assay; format: functional, cell-based; conditions: HT-29, 72 h
[13] = test system: HeLa; experiment: Antiproliferative activity against human HeLa cells after 72 hrs by MTT assay; format: functional, cell-based
[14] = test system: HUVEC; experiment: Antiproliferative activity against HUVEC after 72 hrs by MTT assay; format: cell-based; conditions: Homo sapiens
[15] = Antiproliferative activity against human MCF7/beta cells after 72 hrs by MTT assay; format: functional, cell-based; conditions: MCF7, 72 h
[16] = test system: Mus musculus; experiment: Inhibition of FGF2-induced neovascularization in C57/BL6 mouse assessed as reduction in hemoglobin concentration in matrigel plug at 1 uM, sc measured after 7 days; format: functional, organism-based
Outline: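 Three-month-old C57/BL6 mice under isoflurane received 0.5 mL Matrigel GFR subcutaneously into the flank. The gel contained heparin (12 U.I.), ±FGF-2 200 ng/plug and 1 µM compound. After 7 days, plugs were removed and steeped overnight at 4 °C in 0.1% Brij-35/PBS. Hemoglobin was measured with Drabkin's reagent at 540 nm.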

[17] = test system: HUVEC; experiment: Antiproliferative activity against HUVEC assessed as reduction in cell viability at 10 uM after 24 hrs by MTT assay; format: cell-based; conditions: human
Outline: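 Primary HUVECs (passage ≤5) were seeded at 1×10^4 cell/cm² and grown for 24 h. They were exposed to compound at 10 μM for 24 h (20 h, then MTT 0.50 mg/ml for 4 h). Absorbance was read at 570 nm. Results are the percent change from untreated cultures; mean ± SD of ≥3 experiments.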

[18] = test system: HUVEC; experiment: Induction of apoptosis in HUVEC assessed as mono-/oligo-nucleosome formation at 10 uM after 24 hrs by ELISA; format: functional, cell-based; conditions: Homo sapiens
[19] = test system: HUVEC; experiment: Antiangiogenic activity in HUVEC assessed as effect on number of cell meshwork at 0.1 uM after 18 hrs; conditions: Homo sapiens
[20] = test system: HUVEC; experiment: Antiangiogenic activity in HUVEC assessed as disruption of tube-like structures at 0.1 uM after 18 hrs by phase contrast microscopy; conditions: Homo sapiens
[21] = test system: Mus musculus; experiment: Antitumor activity against mouse BNL 1ME A.7R.1 cells allografted in Balb/c mouse assessed as tumor growth inhibition at 50 mg/kg, ip daily measured after 7 days; format: functional, organism-based; set-up: dose 50 mg/kg
Outline: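 Male Balb/c mice, 10 weeks old, received 10⁷ BNL 1ME A.7R.1 cells in PBS subcutaneously in the dorsal region. From day 7, mice were dosed daily ip with 50 mg/kg in 0.9% NaCl with 5% PEG 400 and 0.5% Tween 80, or vehicle. Tumors were measured daily for 7 days by caliper (V = AB²/2). Mean ± SEM, five animals per group.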

[22] = target: T1, Platelet-derived growth factor receptor beta; experiment: Inhibition of PDGFRbeta (unknown origin)
[23] = test system: HUVEC; experiment: Antiangiogenic activity in HUVEC assessed as decrease in dimensional parameters at 0.1 uM after 18 hrs; conditions: Homo sapiens

Structure (SMILES): FC(F)(F)c1cccc(Nc2ncnc3c2ccc2ccccc23)c1
IC50 [1]: > 10 µM | IC50 [2]: > 10 µM

Structure (SMILES): Cn1c(=O)n(C)c2cc3c(Nc4cccc(C(F)(F)F)c4)ncnc3cc21
IC50 [1]: > 10 µM | IC50 [2]: > 10 µM

Structure (SMILES): Cc1cccc(Nc2ncnc3cc4c(cc23)OCO4)n1
IC50 [1]: > 10 µM | IC50 [2]: > 10 µM

Structure (SMILES): Cc1cccc(Nc2ncnc3cc4c(cc23)OCCO4)n1
IC50 [1]: > 10 µM | IC50 [2]: > 10 µM

Structure (SMILES): CS(=O)(=O)Nc1cccc(Nc2ncnc3cc4c(cc23)OCO4)c1
IC50 [1]: > 10 µM | IC50 [2]: > 10 µM

Structure (SMILES): Cc1cccc(Nc2ncnc3c2ccc2ccccc23)c1
IC50 [1]: > 10 µM | IC50 [2]: > 10 µM

Structure (SMILES): CS(=O)(=O)Nc1cccc(Nc2ncnc3cc4c(cc23)OCCO4)c1
IC50 [1]: > 10 µM | IC50 [2]: > 10 µM

Structure (SMILES): Cl.c1ccc(-c2cccc(Nc3ncnc4cc5c(cc34)OCO5)c2)cc1
TGI [21]: Active | inhibition [4]: Active | IC50 [7]: 51 nM | IC50 [8]: 32 nM | IC50 [22]: 243 nM | IC50 [9]: 63 nM | IC50 [11]: 2800 nM | IC50 [1]: 0.6 µM | IC50 [12]: 950 nM | IC50 [14]: 750 nM | inhibition [16]: Active | Activity [17]: Non-toxic | Activity [18]: inactive | Activity [19]: Active | Activity [20]: inactive

Structure (SMILES): Cc1cccc(Nc2ncnc3cc4c(cc23)n(C)c(=O)n4C)c1
IC50 [1]: > 10 µM | IC50 [2]: > 10 µM

Structure (SMILES): C=CCOc1cc2ncnc(Nc3cccc(C(F)(F)F)c3)c2cc1OC
IC50 [1]: > 10 µM | IC50 [2]: 5.95 µM

Structure (SMILES): Cn1c(=O)n(C)c2cc3c(Nc4cccc(Br)c4)ncnc3cc21
IC50 [1]: > 10 µM | IC50 [2]: > 10 µM

Structure (SMILES): COc1cc2ncnc(Nc3cccc(Br)c3)c2cc1OC
inhibition [4]: Active | IC50 [11]: 9500 nM | IC50 [1]: > 10 µM | IC50 [12]: > 10000 nM | IC50 [13]: > 10 µM | IC50 [14]: 4060 nM | IC50 [15]: 8210 nM | inhibition [16]: inactive | Activity [19]: Active | Activity [20]: inactive

Structure (SMILES): C=CCOc1cc2ncnc(Nc3cccc(Br)c3)c2cc1OC
IC50 [1]: > 10 µM | IC50 [2]: 4.49 µM

Now from value to molecule, other results behind:

IC50 [2]: 8.45 µM
Structure (SMILES): C=CCOc1cc2ncnc(Nc3cccc(C)c3)c2cc1OC
IC50 [1]: 6.6 µM

inhibition [5]: 40% | inhibition [6]: 30% | IC50 [7]: 56 nM | IC50 [8]: 645 nM | IC50 [9]: 63 nM | IC50 [10]: 27 nM | IC50 [2]: 0.66 µM | IC50 [12]: 710 nM | IC50 [13]: 5.49 µM
Structure (SMILES): Cl.c1ccc(-c2cccc(Nc3ncnc4cc5c(cc34)OCCCO5)c2)cc1
Activity [3]: Toxic | inhibition [4]: Active | IC50 [11]: 3000 nM | IC50 [1]: 0.92 µM | IC50 [14]: 910 nM | IC50 [15]: 700 nM | inhibition [16]: Active | Activity [17]: Toxic | Activity [18]: Active | Activity [19]: Active | Activity [20]: inactive

IC50 [2]: > 10 µM
Structure (SMILES): Brc1cccc(Nc2ncnc3c2ccc2ccccc23)c1
IC50 [1]: > 10 µM

IC50 [2]: 5.17 µM
Structure (SMILES): Cc1ccnc(Nc2ncnc3cc4c(cc23)OCCO4)c1
IC50 [1]: 6.6 µM

IC50 [2]: > 10 µM
Structure (SMILES): Cc1ccnc(Nc2ncnc3cc4c(cc23)OCO4)c1
IC50 [1]: > 10 µM

inhibition [6]: 50% | IC50 [7]: 24 nM | IC50 [8]: 642 nM | IC50 [22]: 100 nM | IC50 [9]: 178 nM | IC50 [12]: 680 nM | IC50 [13]: 0.62 µM
Structure (SMILES): Cl.c1ccc(-c2cccc(Nc3ncnc4cc5c(cc34)OCCO5)c2)cc1
TGI [21]: inactive | inhibition [4]: Active | IC50 [11]: 2700 nM | IC50 [1]: 0.6 µM | IC50 [14]: 80 nM | IC50 [15]: 740 nM | inhibition [16]: Active | Activity [17]: Toxic | Activity [18]: Active | Activity [19]: Active | Activity [23]: Active | Activity [20]: Active
